Screening data: PubChem, several laboratories
Ec RNAP inh – inhibitors of Escherichia coli RNA polymerase | E. coli RNA polymerase, fluorescence transcription assay | P0A8V2 | 62,000 tested, 0.2% active | inhibition, %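 (tested at 10 µM)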; in the data active = inhibition above about 20%
Target sequence (P0A8V2 whole entry, looked up): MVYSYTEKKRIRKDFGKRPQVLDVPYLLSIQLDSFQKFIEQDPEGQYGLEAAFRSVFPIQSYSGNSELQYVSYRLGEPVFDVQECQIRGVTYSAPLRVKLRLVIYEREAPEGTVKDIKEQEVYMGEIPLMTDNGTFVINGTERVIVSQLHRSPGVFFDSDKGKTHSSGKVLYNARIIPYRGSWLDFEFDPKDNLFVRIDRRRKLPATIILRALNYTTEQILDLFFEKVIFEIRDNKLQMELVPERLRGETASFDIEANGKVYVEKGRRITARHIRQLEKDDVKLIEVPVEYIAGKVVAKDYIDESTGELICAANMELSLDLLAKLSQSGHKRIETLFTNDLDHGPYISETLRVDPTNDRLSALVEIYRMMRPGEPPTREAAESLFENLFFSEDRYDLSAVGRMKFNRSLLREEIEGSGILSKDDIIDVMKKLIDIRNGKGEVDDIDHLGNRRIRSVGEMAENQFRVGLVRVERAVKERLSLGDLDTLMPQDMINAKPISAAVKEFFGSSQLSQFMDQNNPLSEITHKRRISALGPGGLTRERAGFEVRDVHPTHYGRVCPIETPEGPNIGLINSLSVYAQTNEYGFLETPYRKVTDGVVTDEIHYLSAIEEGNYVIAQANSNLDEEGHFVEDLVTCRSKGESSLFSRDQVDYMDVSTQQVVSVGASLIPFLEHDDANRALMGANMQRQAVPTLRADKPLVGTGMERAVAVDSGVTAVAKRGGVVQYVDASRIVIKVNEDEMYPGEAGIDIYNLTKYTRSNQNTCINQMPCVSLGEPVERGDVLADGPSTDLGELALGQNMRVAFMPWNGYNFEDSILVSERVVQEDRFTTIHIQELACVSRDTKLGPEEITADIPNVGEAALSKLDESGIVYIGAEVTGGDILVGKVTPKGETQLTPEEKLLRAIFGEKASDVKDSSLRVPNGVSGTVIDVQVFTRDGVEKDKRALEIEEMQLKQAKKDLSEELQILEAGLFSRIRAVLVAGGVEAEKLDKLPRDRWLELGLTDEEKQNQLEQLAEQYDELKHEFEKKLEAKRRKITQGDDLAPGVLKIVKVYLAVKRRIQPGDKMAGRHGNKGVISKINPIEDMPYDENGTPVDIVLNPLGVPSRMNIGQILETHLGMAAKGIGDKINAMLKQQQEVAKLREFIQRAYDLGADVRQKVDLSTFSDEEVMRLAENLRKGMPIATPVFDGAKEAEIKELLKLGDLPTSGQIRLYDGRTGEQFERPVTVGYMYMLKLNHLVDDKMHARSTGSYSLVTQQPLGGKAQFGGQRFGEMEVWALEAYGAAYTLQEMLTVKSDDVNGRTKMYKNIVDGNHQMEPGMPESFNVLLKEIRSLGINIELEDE
AP ELISA ortho – alternative pathway complement inhibition, orthogonal assay; Human serum alternative complement pathway, LPS-coated ELISA, C3 deposition; tested in compound mixtures; inhibition, % at 5 µM; 62,000 tested, 0.08% active; AID 1235;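 active = inhibition above 30% in each of the two pooled mixtures holding the compound, so the lower value exceeds 30%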
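Medium: diluted human serum in Mg2+-EGTA GVB++. Assay system: human serum complement alternative pathway, C3 deposition onto LPS. Also added: Plate-bound LPS. Technique: Anti-C3 ELISA, OD 450 nm. Measure: percent inhibition. Incubation: 1 h at 37 °C. Dosing: 5 µM each compound, pools of ten, 50 µM per pool.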
D1 allo mod – allosterically modulates the human D1 dopamine receptor; HEK293 D1, CRE-luciferase, dopamine EC30 potentiation; actives deviate in either direction; B-score at 10 µM; 58,000 tested, 5.9% active; AID 641;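 active = luminescence count or its row- and column-corrected plate score outside the 99.7% band of the plate's sample wells, on either side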
HEK293 NFkB inh – lowers PMA/ionomycin-induced NF-kB signal in HEK293 cells. HEK-293 NF-kB luciferase reporter, luminescence. inhibition, % at 3 µM. 62,000 tested, 0.21% active. AID 465;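 active = inhibition above the mean of all tested compounds plus 3 SD, cut at about 40% in these data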
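Reagent: PMA plus ionomycin mix as NF-kB-activating stimulus. Assay system: NF-kB luciferase reporter HEK-293 cells. Technique: luminescence from luciferase substrate reagent. Incubation: 1 h compound pre-incubation, 16 h PMA/ionomycin at 37 °C. Benchmarks: DMSO only as uninhibited control, 10 µM reference inhibitor as full inhibition. Repeats: tested once.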
DAT uptake mod – human DAT dopamine uptake with cocaine, either direction. LLC-PK1 hDAT cells, [14C]-dopamine uptake with cocaine IC80; actives deviate in either direction. B-score at 10 µM. 110,000 tested, 1.3% active. AID 449768;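 active = Z score or B-score, a plate-position-corrected score, falls beyond the plate's 99.7% confidence bounds, in either direction; inactive = both scores lie inside the 99.7% bounds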
Numbers stand for hits; 0 = inactive; - = not tested or not shown. The full list was thinned out, with hits kept by preference.

SMILES	Ec RNAP inh	AP ELISA ortho	D1 allo mod	HEK293 NFkB inh	DAT uptake mod
COc1ccc(N2CCN(c3ncnc4c3[nH]c3ccccc34)CC2)cc1	-	-	-	-	0
CCCCn1c(CN2CCN(c3ccc(F)cc3)CC2)nc2c1c(=O)n(C)c(=O)n2C	0	0	-2.6	0	0
Cc1nn(Cc2ccccc2)c(=O)n1N(C)c1ncc(C(F)(F)F)cc1Cl	-	-	-	-	0
O=C(c1ccccc1)N1CCCC(c2nc3c(nnn3Cc3ccccc3)c(=O)[nH]2)C1 (stereo unspecified)	0	0	0	0	0
COc1cccc(C(=O)Nc2nnc(C(C)C)s2)c1	0	0	-3.3	0	0
O=C(CCS(=O)(=O)c1cccc2nsnc12)NCc1ccccc1	0	0	0	0	-8.19
Cc1ccc(CNC(=O)CCc2nc3ccccc3c(=O)[nH]2)cc1	-	0	0	0	0
COc1cccc(C=Nc2ccc3c(c2)OCCO3)c1O	0	0	0	0	-
O=C(Cn1nnc2ccccc21)NCc1ccccc1	0	0	0	0	-8.52
Cc1ccc(-c2cc3c(nn2)-c2ccccc2C3=O)cc1	0	0	-5.67	62.5	-
C/C(Cl)=C\Cn1c(NCCc2ccccc2)nc2c1c(=O)n(C)c(=O)n2C	0	0	-3.12	0	0
CCOC(=O)C[C@H]1c2ccccc2S(=O)(=O)N1Cc1cccc(C(F)(F)F)c1	-	-	-	-	0
C=CCn1c(NCCc2ccccc2)nc2c1c(=O)n(C)c(=O)n2C	-	-	0	0	0
CCn1c(SCc2ccc(F)cc2)nnc1-c1nn(-c2ccccc2)ccc1=O	-	-	-	-	0
O=C(Nc1ccc(CN2CCOCC2)cc1)c1cc2ccccn2n1	0	0	-7.3	0	0
Cc1nc(NCc2ccco2)c2c3c(sc2n1)CCC3	0	0	-4.71	0	0
COCC(=O)Nc1nc2ccc(C)cc2s1	0	0	-5	0	0
C#CCOCCOCCOCCNc1nc(N2CCN(C(=O)C([C@@H](C)CC)n3cc(C(N)Cc4ccc(O)cc4)nn3)CC2)nc(N2CCN(C(=O)[C@H](CCC(=O)O)n3cc(C(N)Cc4ccc(O)cc4)nn3)CC2)n1 (stereo partly specified)	-	-	-	-	0
CC(=O)c1cc2c(cc1NC(=O)CN1CCCCCCC1)OCO2	-	-	-	-	0
O=C(O)c1cn[nH]c1-n1cnnn1	0	0	-	0	0
CCOC(=O)c1c(C)[nH]c(C(=O)CN2CCOCC2)c1C	0	0	-	0	0
COc1ccc(-c2cc3nc(C)cc(N)n3n2)cc1	-	-	-	-	-8.43
Cc1c(C(=O)N2CC(C)OC(C)C2)sc2nc(-c3ccc(F)cc3)cn12 (stereo unspecified)	0	0	-3.01	0	-
O=C(CN1C(=O)NC2(CCCCCCC2)C1=O)N1CCOCC1	0	38.6	0	0	0
O=c1c2ccccc2nc(CSc2ncnc3nc[nH]c23)n1-c1cccc(C(F)(F)F)c1	-	-	-	-	0
SMILES	Ec RNAP inh	AP ELISA ortho	D1 allo mod	HEK293 NFkB inh	DAT uptake mod
CCN1CCN(c2cc(C)c3cc(NC(=O)c4cncc(Br)c4)ccc3n2)CC1	0	0	0	0	-
Cc1cc(C)n(-c2nnc3n2N=C(c2ccccc2)CS3)n1	0	0	0	0	0
O=C(Oc1cccc(NC(=O)c2ccccc2Cl)c1)c1ccc([N+](=O)[O-])cc1	-	-	-	-	0
CS(=O)(=O)N1CCN(C(=O)c2cc(-c3cccs3)nc3ccccc23)CC1	0	0	0	0	-3
Cc1ccc(CN2CC34C=CC(O3)C(C(=O)NCc3ccc5c(c3)OCO5)C4C2=O)cc1 (stereo unspecified)	0	0	-	0	-8.13
COC(=O)CCn1nnc(-c2ccc(C)cc2)n1	0	0	0	0	0
CCOc1ccc(OCC)c(NC(=O)Nc2ccc3c(c2)N(C)C(=O)CS3)c1	-	-	-	-	1.9
CCCn1c(=O)c2ccccc2n2c(SCC(=O)NCc3cccs3)nnc12	0	0	0	0	0
CCNC(=S)Nc1ccc(Oc2ccccc2)cc1	-	-	-	-	-2.75
CCC(C)Nc1nc(OC(C(F)(F)F)C(F)(F)F)nc(OC(C(F)(F)F)C(F)(F)F)n1 (stereo unspecified)	-	-	-	-	3.21
CCOc1cccc(C=Nc2cc(C)cc(C)c2O)c1O	0	0	-3.8	0	0
CCOC(=O)c1ccc2ncc(C(=O)OCC)c(NCCN(C)C)c2c1	0	0	2.9	0	0
COC(=O)C1=C(C)N(CCCC(=O)O)C(=O)NC1c1cccc(Cl)c1Cl (stereo unspecified)	-	-	-	-	0
CC(C)C1N=C2c3ccccc3N=C(SCc3cc(=O)n4cc(Cl)ccc4n3)N2C1=O (stereo unspecified)	0	0	0	0	-7.1
CCOc1ccc(Nc2cc(C)nc3nc(C)nn23)cc1	0	0	-	0	-
C[C@@H]1CCC[C@@]2(O[C@H](CCO)C[C@H](O)[C@H]2O)O1	-	-	-	-	0
CN1CCN(c2ccc(NC(=O)c3cccc(OCc4ccccc4)c3)cc2)CC1	0	0	-5.89	0	-
Cc1ccc2nc(-c3ccccc3)cn2c1	0	0	-	70.8	0
CCCCn1c(SCc2c(C)noc2C)nc2cc(S(N)(=O)=O)ccc21	0	0	-	41.7	0
COC(=O)c1ccc(OCC(=O)Nc2nn(-c3ccccc3)nc2C(N)=O)cc1	0	0	0	0	0
CC(=O)Nc1ccc(S(=O)(=O)c2ccc(N)cc2)cc1	0	0	0	0	2
CCCN(CCC)S(=O)(=O)c1ccc(NC(=O)c2cc(C(=O)OC)cc([N+](=O)[O-])c2)cc1	-	-	-	-	0
O=C(NCc1ccccc1)C1=C[C@@H](C2CCCCC2)C[C@@H](OCCCCO)O1	-	-	-	-	0
Cc1oc(-c2ccc(Cl)cc2)nc1CN1CCC(C(=O)NCc2ccco2)CC1	0	0	-3.17	0	0
CC(C)Cc1nnc(NS(C)(=O)=O)s1	-	-	-	-	-7.83
SMILES	Ec RNAP inh	AP ELISA ortho	D1 allo mod	HEK293 NFkB inh	DAT uptake mod
CN1CCN(c2nc(-c3cccnc3)nc3ccccc23)CC1	-	-	-	0	0
Cc1ccc(CN2CCN(CC(=O)NC(C)c3ccc4c(c3)OCCO4)C2=O)cc1 (stereo unspecified)	-	-	-	-	0
Cc1cnn(C(=S)NCC2CCCO2)c1 (stereo unspecified)	0	0	0	0	0
COc1ccc(-c2csc(NC(CO)c3nc4ccccc4n3CCCO)n2)cc1 (stereo unspecified)	-	-	-	-	3.15
CCOC(=O)N1CCN(CC(O)c2ccc3cc[nH]c3c2)CC1 (stereo unspecified)	0	0	0	0	0
COc1cc(F)c(C(=O)NC(C)(C)CO)cc1OC	-	-	-	-	0
CN(C)S(=O)(=O)N1CCN(C(=O)c2ccccc2)CC1	-	-	-	-	-4.54
Cc1nc2ccccc2n1CC(=O)NCc1ccccc1	0	0	0	0	0
Nc1cccc(-n2nncc2-c2ccc(Cl)cc2)c1	0	0	0	0	0
